From ChEMBL document CHEMBL4340525, “Tumor-Targeted Delivery of 6-Diazo-5-oxo-l-norleucine (DON) Using Substituted Acetylated Lysine Prodrugs” (J Med Chem, 2019)

Assays:
[1] = AUC (0 to t) in CES1-deficient C57BL/6 mouse tumor implanted with mouse EL4 cells at 3.2 mg/kg, sc administered as single dose by LC-MS/MS analysis; type: ADME, organism-based, Neoplasm; conditions: in vivo
Procedure, shortened: (§1)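 Male and female C57BL/6 CES1-/- mice, 6–8 weeks old, carried flank EL4 tumours from SC injection of 1 × 10^6 cells in PBS. Dosing began at about 400 mm3 mean tumour volume. Each mouse got one SC dose of 3.2 mg/kg (1 mg/kg DON equivalent) in ethanol/Tween 80/saline 5:10:85. Plasma, jejunum and tumour were taken at set times, n = 3 per time point. Prodrug and dabsyl-derivatised DON were measured by LC-MS/MS. Noncompartmental analysis: Cmax and Tmax observed, AUClast by log-linear trapezoidal rule.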

[2] = Drug level in human P493B cells suspended in human plasma assessed as tumor cell to plasma ratio by measuring 6-diazo-5-oxo-L-norleucine formation at 20 uM measured after 1 hr by LC-MS/MS analysis; type: ADME, cell-based
Procedure, shortened: (§2)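 Cells were grown in RPMI 1640 with 10% FBS, washed in DPBS and resuspended in human plasma at 10 million cells/mL. After 5 min preincubation at 37 °C, compound was added at 20 µM final for 1 h. The mix was centrifuged at 10 000g and the washed pellet and plasma were quantified separately. DON was read by LC-MS/MS after dabsyl chloride derivatisation, intact prodrug directly. Standard curves were made in naive cells or plasma.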

[3] = Stability in swine plasma assessed as parent compound remaining at 20 uM measured after 1 hr by LC-MS/MS analysis; conditions: Sus scrofa, pig
Histone deacetylase 2 = Histone deacetylase 2 (Homo sapiens, UniProt Q92769); experiment: Stability of the compound assessed as recombinant human HDAC2-mediated compound hydrolysis by measuring parent compound remaining at 1 uM measured after 3 hrs by UHPLC-MS analysis; type: ADME
Procedure, shortened: (§3)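 Compound at 1 µM was incubated at 37 °C with shaking in 50 mM MES pH 6 with 5 mM DTT. Recombinant human enzyme final levels: HDAC2 10 µg/mL, cathepsin B 1 µg/mL, cathepsin L 0.1 µg/mL, alone or cathepsins B+L combined. Aliquots were quenched in methanol with losartan at 0.25, 0.5, 1 and 3 h. Parent remaining by Q-TOF LC-MS.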

[4] = Tmax in CES1-deficient C57BL/6 mouse plasma implanted with mouse EL4 cells assessed as 6-diazo-5-oxo-L-norleucine level at 3.2 mg/kg, sc administered as single dose by LC-MS/MS analysis; type: ADME, organism-based; conditions: in vivo; procedure, shortened: as §1
[5] = Ratio of 6-diazo-5-oxo-L-norleucine EC50 to test compound EC50 for human P493B cells; type: functional
[6] = Stability of the compound in wild-type C57BL/6 mouse plasma measured after 60 mins by UHPLC-MS analysis; type: ADME, cell-free; conditions: 1 h
[7] = Stability in human plasma suspended with human P493B cells at 20 uM by LC-MS/MS analysis; type: ADME; conditions: TDE = time-dependent effect; procedure, shortened: as §2
[8] = Prodrug conversion in human P493B cells suspended in human plasma assessed as 6-diazo-5-oxo-L-norleucine formation at 20 uM measured after 1 hr by LC-MS/MS analysis; type: ADME, cell-based; procedure, shortened: as §2
[9] = Stability in human liver S9 fraction assessed as parent compound remaining at 1 uM measured after 1 hr by LC-MS/MS analysis; type: ADME, subcellular; conditions: read-out: Stability
Procedure, shortened: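 Human liver microsomes (0.2 mg/mL protein) or S9 fraction (0.5 mg/mL) were incubated with prodrug at 1 µM final, 37 °C, 1 h with shaking. Reactions were quenched in triplicate with three volumes acetonitrile containing losartan. Parent remaining was taken from analyte/internal-standard peak-area ratio by UHPLC-MS/MS.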

[10] = Prodrug conversion in human plasma suspended with human H69 cells assessed as 6-diazo-5-oxo-L-norleucine formation at 20 uM measured after 1 hr by LC-MS/MS analysis; type: ADME, cell-free; procedure, shortened: as §2
[11] = Prodrug conversion in human DU4475 cells suspended in human plasma assessed as 6-diazo-5-oxo-L-norleucine formation at 20 uM measured after 1 hr by LC-MS/MS analysis; type: ADME, cell-based; conditions: du-4475, 1 h; procedure, shortened: as §2
[12] = Drug level in human P493B cells suspended in human plasma assessed as tumor cell to plasma ratio by measuring 6-diazo-5-oxo-L-norleucine formation at 20 uM measured after 1 hr by LC-MS/MS analysis relative to 6-diazo-5-oxo-L-norleucine alone; type: ADME, cell-based; procedure, shortened: as §2
[13] = Stability of the compound in wild-type C57BL/6 mouse plasma assessed as de-esterification of carboxyl ester measured after 60 mins by HRMS analysis; type: ADME, cell-free; conditions: 1 h
[14] = AUC (0 to t) in CES1-deficient C57BL/6 mouse jejunum implanted with mouse EL4 cells assessed as 6-diazo-5-oxo-L-norleucine level at 3.2 mg/kg, sc administered as single dose by LC-MS/MS analysis; type: ADME, organism-based; conditions: in vivo; procedure, shortened: as §1
[15] = Cmax in CES1-deficient C57BL/6 mouse plasma implanted with mouse EL4 cells assessed as 6-diazo-5-oxo-L-norleucine level at 3.2 mg/kg, sc administered as single dose by LC-MS/MS analysis; type: ADME, organism-based; design: dose 3.2 mg/kg, route subcutaneous; conditions: in vivo; procedure, shortened: as §1
Homo sapiens = organism: Homo sapiens; experiment: Stability of the compound assessed as recombinant human cathepsin L/cathepsin B-mediated compound hydrolysis by measuring parent compound remaining at 1 uM measured after 3 hrs by UHPLC-MS analysis; procedure, shortened: as §3
[16] = Stability in human plasma suspended with human P493B cells at 20 uM measured after 1 hr by LC-MS/MS analysis; type: ADME, cell-free; procedure, shortened: as §2
[17] = AUC (0 to t) in CES1-deficient C57BL/6 mouse plasma implanted with mouse EL4 cells at 3.2 mg/kg, sc administered as single dose by LC-MS/MS analysis; type: ADME, organism-based; procedure, shortened: as §1
[18] = Tmax in CES1-deficient C57BL/6 mouse jejunum implanted with mouse EL4 cells at 3.2 mg/kg, sc administered as single dose by LC-MS/MS analysis; type: ADME, organism-based; conditions: in vivo, BLD = below limit of detection; procedure, shortened: as §1
[19] = Stability in human plasma assessed as parent compound remaining at 20 uM measured after 1 hr by LC-MS/MS analysis
Cathepsin B = Cathepsin B (Homo sapiens, UniProt P07858); experiment: Stability of the compound assessed as recombinant human cathepsin B-mediated compound hydrolysis by measuring parent compound remaining at 1 uM measured after 3 hrs by UHPLC-MS analysis; type: ADME; procedure, shortened: as §3
Procathepsin L = Procathepsin L (Homo sapiens, UniProt P07711); experiment: Stability of the compound assessed as recombinant human cathepsin L-mediated compound hydrolysis by measuring parent compound remaining at 1 uM measured after 3 hrs by UHPLC-MS analysis; type: ADME; procedure, shortened: as §3
Chain of Procathepsin L (P07711 whole entry): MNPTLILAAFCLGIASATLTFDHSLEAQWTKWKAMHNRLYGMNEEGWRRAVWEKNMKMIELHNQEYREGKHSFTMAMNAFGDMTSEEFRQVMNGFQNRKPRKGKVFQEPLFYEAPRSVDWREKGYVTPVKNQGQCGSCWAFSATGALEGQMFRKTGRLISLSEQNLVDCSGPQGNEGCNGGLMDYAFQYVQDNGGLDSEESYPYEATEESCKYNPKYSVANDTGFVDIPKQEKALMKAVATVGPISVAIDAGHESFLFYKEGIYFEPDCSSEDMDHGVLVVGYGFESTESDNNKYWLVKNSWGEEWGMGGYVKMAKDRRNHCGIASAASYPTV

Chain of Histone deacetylase 2 (Q92769 whole entry): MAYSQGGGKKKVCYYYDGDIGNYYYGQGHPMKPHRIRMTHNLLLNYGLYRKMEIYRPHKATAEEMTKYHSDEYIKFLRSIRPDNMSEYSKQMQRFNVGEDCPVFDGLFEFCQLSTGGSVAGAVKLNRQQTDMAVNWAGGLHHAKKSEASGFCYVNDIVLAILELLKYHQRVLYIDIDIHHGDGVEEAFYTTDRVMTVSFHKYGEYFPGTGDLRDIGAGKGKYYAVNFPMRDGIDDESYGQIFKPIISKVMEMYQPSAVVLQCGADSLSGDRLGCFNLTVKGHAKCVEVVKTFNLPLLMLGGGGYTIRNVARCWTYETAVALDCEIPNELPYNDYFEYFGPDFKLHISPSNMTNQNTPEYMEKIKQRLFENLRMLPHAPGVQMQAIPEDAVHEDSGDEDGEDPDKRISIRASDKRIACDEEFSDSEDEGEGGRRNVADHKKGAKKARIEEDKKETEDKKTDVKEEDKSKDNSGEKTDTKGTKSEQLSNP

CC(=O)NCCCC[C@H](NC(=O)C12CC3CC(CC(C3)C1)C2)C(=O)N[C@@H](CCC(=O)C=[N+]=[N-])C(=O)OC(C)C
AUCt [1]: 0.03 nmol·h/g
Ratio [2]: 22
Stability [3]: 108%
Stability (Histone deacetylase 2): > 95%
Tmax [4]: 30 min
Ratio EC50 [5]: 2
Stability [6]: Unstable
Stability [7]: Tde
Drug metabolism [8]: 8.81 µM
remaining at 1 h, 1 µM [9]: 100%
Drug metabolism [10]: 0.25 to 0.5 µM
Drug metabolism [11]: 11.8 µM
fold change (FC) [12]: 55
Stability [13]: Unstable
AUCt [14]: 0.45 nmol·h/g
Cmax [15]: 440 nM
Stability (Homo sapiens): 9%
Stability [16]: Stable
AUC(0-t) [17]: 0.4 µM·h
Tmax [18]: Bld
Stability [19]: 107%
Stability (Cathepsin B): 64%
Stability (Procathepsin L): 36%
